# Source: PubChem
# A selection: hits, their analogues and other compounds. The true share with any hit is near 1.4%.
# CAL PDZ FP-1 = blocks peptide binding to human CAL PDZ domain; Q9HD26; AID 504414; inhibition, % at 20 µM; hit rate 0.02% among 330,000; purified CAL PDZ, TMR-peptide fluorescence polarization, 1 h;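 active = highest replicate inhibition of at least 40%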
#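 Assay system – tagged CAL PDZ protein CerCALP, purified · Timing – 1 h at RT · Compound – single point, 20 µM · Measured by – fluorescence polarization from S- and P-plane intensities, G-factor corrected · Evaluation – inhibition from polarization loss · Probe or stimulus – TMR reporter peptide T*-PRC34 · Buffer or medium – pH 7.4 phosphate-saline buffer, reducing agent, detergent, IgG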
# DYRK1A inh = Dyrk1A (rat) kinase inhibition | ADP-Glo luminescence, NFATc1 peptide | inhibition, % at 12.5 µM | hit rate 0.43% among 310,000 | AID 504441; in the data active = inhibition above about 50%
# CAL PDZ FP-2 = CAL PDZ (human) peptide binding inhibition | Q9HD26 | purified CAL PDZ, TMR-peptide fluorescence polarization, 1 h | inhibition, % at 24.9 µM | hit rate 0.92% among 300,000 | AID 602252;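 active = mean inhibition of at least 30% with at least half of replicates also reaching 30%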
# ARNT TACC3 PPI = ARNT/TACC3 interaction disruption | Q9Y6A5 | AlphaScreen His-ARNT PAS-B/GST-TACC3 binding, luminescence; TACC3 fragment carries E629A point mutation | inhibition, % at 9.99 µM | hit rate 0.66% among 390,000 | AID 623870;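 active = mean inhibition of replicates at least 50% and at least half of replicates each reaching 50%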
# Dyrk1A artifact = counter-screen for Dyrk1A inhibitors: ADP-Glo luciferase artifacts; shares compounds with DYRK1A inh; ADP-Glo luciferase artifact assay, no Dyrk1A, luminescence; AC50, µM (top dose mostly 12 µM); 1,300 tested, under 10 active; AID 588348;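 active = fitted half-maximal dose AC50 no more than ten times the top valid tested dose, with luminescence dropping as dose rises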
# A number is an active result; i = inactive; nt = no result given.
SMILES,CAL PDZ FP-1,DYRK1A inh,CAL PDZ FP-2,ARNT TACC3 PPI,Dyrk1A artifact
Cc1cccc(NC(=S)NNC(=O)c2csc3c2CCC(C)C3)c1 (configuration not stated),i,62,nt,nt,i
CC(C)(C)NC(=O)CSc1nnc(-c2c[nH]c3ccccc23)o1,i,i,i,i,nt
CNc1nc2c(N)ncnc2n1[C@H]1O[C@@H](CO)[C@H](O)[C@@H]1O,i,91,i,i,i
CC(=O)c1ccc(OCC(=O)N(CCC2=CCCCC2)c2c(N)n(Cc3ccccc3)c(=O)[nH]c2=O)cc1,i,i,i,i,nt
CCCc1nc2c(=O)n(C)c(=O)nc-2n(C)n1,i,65,i,i,i
COc1ccc(-c2nn(-c3ccccc3)cc2CO)cc1,i,62,i,i,i
COc1ccc2c(Cl)c(C(=O)N/N=C3\CCCC(=O)C3)sc2c1,i,81,i,i,i
CCCn1c2ccccc2c2cn[nH]c(=O)c21,i,54,i,i,i
O=C(C[C@H]1CC[C@@H]2[C@H](COC[C@@H](O)CN2Cc2ccncc2)O1)NCC1CC1,nt,nt,nt,i,nt
COc1cc(C#N)ccc1OCC(=O)NCc1cccs1,i,i,i,i,nt
O=C(NNC(=O)c1ccc(Br)o1)c1ccc(NC(=O)c2ccccc2)cc1,i,i,i,i,nt
CC(C)NC(=O)N1CC[C@@H]2[C@@H](CO)N(C)c3ccc(Br)cc3[C@@H]21,nt,nt,nt,i,nt
COCC#Cc1cnc2c(c1)C(=O)N([C@H](C)CO)C[C@@H](C)[C@H](CN(C)Cc1ccc3c(c1)OCO3)O2,nt,nt,nt,i,nt
COC(=O)c1sc2cnccc2c1N,i,58,i,i,i
COc1ccc(C(=O)N(Cc2nc(-c3ccc(C)cc3)no2)C(C)C)cc1OC,i,61,nt,i,i
Cc1sc(NC(=O)c2ccco2)nc1-c1ccccc1,i,52,i,i,i
O=C(CC1CC1)Nc1ccc2c(c1)[C@@H]1C[C@@H](CC(=O)NC3CCCC3)O[C@H](CO)[C@@H]1O2,nt,nt,nt,i,nt
Cc1ccc(S(=O)(=O)Nc2cccc3c2O[C@@H](CN(C)S(=O)(=O)c2ccc(F)cc2)[C@H](C)CN([C@@H](C)CO)C3=O)cc1,nt,nt,nt,i,nt
COc1cccc(/C=C2\Oc3ccc(O)cc3C2=O)c1O,i,50,i,i,i
O=C(O)c1ccc(-c2ccc(/C=N/Nc3ccc([N+](=O)[O-])cc3)o2)cc1,i,i,i,i,nt
O=C(O)c1cccc(-c2ccc(/C=N/Nc3ccc([N+](=O)[O-])cc3)o2)c1,i,60,i,i,i
Cc1ccccc1Nc1cc(C)c2c(O)cccc2n1,i,60,nt,i,i
O=S1(=O)N=C(N(Cc2cccs2)c2ccc(O)cc2)c2ccccc21,i,73,nt,i,i
Fc1ccc(C2Nc3cccc4cccc(c34)N2)cc1,i,52,i,i,i
Cc1[nH]nc2c1-c1nc3ccccc3nc1C(C)(C)C2,i,80,nt,i,i
SMILES,CAL PDZ FP-1,DYRK1A inh,CAL PDZ FP-2,ARNT TACC3 PPI,Dyrk1A artifact
CCc1ccc(S(=O)(=O)Nc2cc(SCC(=O)O)c(O)c3ccccc23)cc1,i,i,i,nt,nt
Cc1c(C(=O)O)sc2nc(-c3cccs3)cc(C(F)(F)F)c12,i,57,i,i,i
CC(C)CNC(=S)NNC(=O)c1csc2c1CCC(C)C2 (configuration not stated),i,i,i,i,nt
S=c1[nH]cc(-c2ccc(Cl)cc2)n1Cc1ccccc1,i,55,i,i,i
Cc1noc(C)c1NC(=O)N(C)C[C@@H]1Oc2ccc(NC(=O)Nc3ccc(F)cc3)cc2CC(=O)N([C@@H](C)CO)C[C@H]1C,nt,nt,nt,i,nt
Cc1ccc2cccnc2c1N,i,nt,i,i,nt
CO[C@H]1CN(C)C(=O)c2ccc(NC(=O)C3CC3)cc2OC[C@@H](C)N(Cc2ccncc2)C[C@H]1C,nt,nt,nt,i,nt
COc1cc(CNCc2cccnc2)ccc1OCC(=O)NC(C)(C)C,i,i,i,i,nt
O=[N+]([O-])c1cc(/C=N/O)ccc1N1CCCC1,i,50,i,i,i
NC1=NC(=O)/C(=C/c2ccc(-c3ccc(S(N)(=O)=O)cc3)o2)S1,i,77,i,i,i
O=C(Nc1ccc(Cl)cc1)c1csc(-c2ccncc2)n1,i,51,i,i,i
CC(Nc1nc(-c2cccnc2)nc2ccccc12)c1ccc(F)cc1 (configuration not stated),i,62,i,i,i
CN(C)/C=C1/Oc2c(ccc3ccccc23)C1=O,i,60,i,i,i
C=CCN1C(=O)/C(=C/c2ccccc2)S/C1=N/c1nccs1,i,58,i,nt,i
COc1ccc2c(c1)CCc1cn[nH]c1-2,i,51,i,i,i
Oc1cccc(NC(=S)N=Nc2c(O)[nH]c3ccccc23)c1,i,51,i,54,i
C[C@@H]1CCCCO[C@@H](CN(C)C(=O)Nc2ccc(C(F)(F)F)cc2)[C@H](C)CN([C@@H](C)CO)C(=O)c2cc(NS(C)(=O)=O)ccc2O1,nt,nt,nt,i,nt
